The test system of test [1] is MCF7. Description: Increase in endogenous C16-ceramide level in human MCF7 cells at 10 uM after 1 to 2.5 hrs. It counts as functional. In a few lines: (§1)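 MCF7 cells grown in RPMI 1640 with 10% FCS at 37 °C, 5% CO2. Seeded at ~50% density (1×10^6 cells), treated 24 h later with compounds in ethanol (0.1% final); controls got ethanol only. Cells washed in cold PBS and lipids extracted. Cer species and Sph quantified by HPLC-MS/MS (MRM, positive ion) against internal standards and calibration curves. Values given as pmol/nmol phospholipid and compared with ethanol controls.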

Test [2] concerns MCF7. Description: Increase in endogenous C16-ceramide level in human MCF7 cells at 50 uM after 24 hrs. Format: functional. The method, boiled down: as §1
The subject of test [3] is MCF7. The test can be described thus: Decrease in endogenous C24-ceramide level in human MCF7 cells at 10 uM after 24 hrs. Format: functional. Also on record: scale not given: the % may be the effect or the level left. The method, boiled down:
as §1

Test [4] concerns MCF7. Description: Increase in endogenous ceramide level in human MCF7 cells at more than 5 uM after 24 hrs. Format: functional, cell-based. The method, boiled down:
(§2)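 MCF7 cells grown in RPMI 1640 with 10% FCS at 37 °C in 5% CO2. Seeded near 50% density and treated 24 h later with compound in ethanol (0.1% final); controls got ethanol alone. Cells washed in cold PBS and extracted. Cer species, Sph and S1P measured by HPLC-MS/MS (C8 column, positive-ion MRM) against internal standards and calibration curves. Results given as pmol/nmol phospholipid phosphate, relative to ethanol controls.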

Test [5] concerns MCF7. The test can be described thus: Increase in endogenous C24:1-ceramide level in human MCF7 cells at 50 uM after 24 hrs. Format: functional. The method, boiled down: as §2
The test system of test [6] is MCF7. Description: Decrease in endogenous sphingosine level in human MCF7 cells at 50 uM after 24 hrs. It counts as functional. Also on record: scale not given: the % may be the effect or the level left. The method, boiled down:
as §1

For test [7], the system named is MCF7. The test can be described thus: Increase in endogenous C24-ceramide level in human MCF7 cells at 50 uM after 24 hrs. Format: functional. The method, boiled down: as §2
The test system of test [8] is MCF7. Description: Growth inhibition of human MCF7 cells after 48 hrs. It counts as functional, cell-based.
Test [9] relates to MCF7. The test can be described thus: Decrease in endogenous C24:1-ceramide level in human MCF7 cells at 10 uM. Also on record: scale not given: the % may be the effect or the level left.
For test [10], the system named is MCF7. Description: Increase in endogenous ceramide level in human MCF7 cells at 50 uM after 24 hrs. Format: functional. In a few lines:
as §2

Test [11] relates to MCF7. The test can be described thus: Increase in endogenous C18-ceramide level in human MCF7 cells at 10 uM after 2.5 hrs. It counts as functional. The method, boiled down: as §1
Test [12] has as its system MCF7. Description: Increase in endogenous C14-ceramide level in human MCF7 cells at 10 uM after 2.5 hrs. It counts as functional. The method, boiled down:
as §1

Test [13] has as its system MCF7. Description: Increase in endogenous C16-ceramide level in human MCF7 cells at 10 uM after 24 hrs. Format: functional, cell-based. The method, boiled down: as §1
In test [14] the test system is MCF7. Description: Decrease in endogenous sphingosine level in human MCF7 cells at 10 uM upto 24 hrs. It counts as functional, cell-based. In a few lines: as §1
Test [15] has as its system MCF7. The test can be described thus: Decrease in endogenous C24:1-ceramide level in human MCF7 cells at 10 uM after 24 hrs. Format: functional. In a few lines: as §1
Test [16] relates to MCF7. Description: Increase in endogenous C14-ceramide level in human MCF7 cells at 10 uM after 24 hrs. Format: functional. The method, boiled down:
as §1

The test system of test [17] is MCF7. The test can be described thus: Decrease in endogenous sphingosine level in human MCF7 cells at 1 uM after 24 hrs. It counts as functional. In a few lines:
as §1

The test system of test [18] is MCF7. The test can be described thus: Inhibition of acid ceramidase in human MCF7 cells assessed as enzyme degradation at 10 uM after 5 hrs. Format: cell-based.
In test [19] the test system is MCF7. Description: Increase in endogenous C14-ceramide level in human MCF7 cells at 10 uM upto 24 hrs. Format: functional, cell-based. In a few lines: as §1
Test [20] relates to MCF7. The test can be described thus: Increase in endogenous C14-ceramide level in human MCF7 cells at 1 uM after 24 hrs. It counts as functional, cell-based. In a few lines:
as §1

The subject of test [21] is MCF7. Description: Increase in endogenous C18-ceramide level in human MCF7 cells at 10 uM after 5 mins. It counts as functional, cell-based. In a few lines: as §1
The subject of test [22] is MCF7. Description: Increase in endogenous C24:1-ceramide level in human MCF7 cells at 10 uM after 5 mins. Format: functional, cell-based. In a few lines: as §2
Test [23] deals with MCF7. The test can be described thus: Increase in endogenous ceramide level in human MCF7 cells at 1 uM after 24 hrs. It counts as functional. In a few lines: as §2
Test [24] deals with MCF7. Description: Increase in endogenous C16-ceramide level in human MCF7 cells at 10 uM after 2.5 hrs. Format: functional. The method, boiled down: as §1
Test [25] concerns MCF7. The test can be described thus: Decrease in endogenous sphingosine level in human MCF7 cells at 10 uM within 5 mins. Also on record: scale not given: the % may be the effect or the level left. Format: functional. The method, boiled down: as §1
The test system of test [26] is MCF7. The test can be described thus: Increase in endogenous C14-ceramide level in human MCF7 cells at 10 uM after 5 mins. It counts as functional, cell-based. The method, boiled down:
as §1

The test system of test [27] is MCF7. The test can be described thus: Increase in endogenous C24-ceramide level in human MCF7 cells at 10 uM after 5 mins. Format: functional, cell-based. The method, boiled down:
as §1

Test [28] has as its system MCF7. The test can be described thus: Increase in endogenous C16-ceramide level in human MCF7 cells at 1 uM after 24 hrs. It counts as functional, cell-based. The method, boiled down:
as §1

The subject of test [29] is MCF7. Description: Inhibition of endogenous sphingosine level in human MCF7 cells at 10 uM after 2.5 hrs. Format: functional, cell-based. In a few lines: as §2
The test system of test [30] is MCF7. Description: Increase in endogenous C18-ceramide level in human MCF7 cells at 1 uM after 24 hrs. It counts as functional, cell-based. The method, boiled down:
as §1

The subject of test [31] is MCF7. The test can be described thus: Increase in endogenous C16-ceramide level in human MCF7 cells at 10 uM after 5 mins. It counts as functional, cell-based. The method, boiled down: as §1
In test [32] the test system is MCF7. Description: Increase in endogenous sphingosine level in human MCF7 cells at 10 uM after 24 hrs. It counts as functional. The method, boiled down: as §2
Test [33] relates to MCF7. The test can be described thus: Increase in endogenous sphingosine level in human MCF7 cells at 10 uM after 1 to 2.5 hrs. Format: functional, cell-based. In a few lines: as §2
The subject of test [34] is MCF7. The test can be described thus: Increase in endogenous C24-ceramide level in human MCF7 cells at 10 uM after 1 to 2.5 hrs. Format: functional, cell-based. In a few lines:
as §1

For test [35], the system named is MCF7. Description: Increase in endogenous C24:1-ceramide level in human MCF7 cells at 10 uM after 1 to 2.5 hrs. Format: functional, cell-based. In a few lines:
as §2

Test [36] has as its system MCF7. The test can be described thus: Increase in endogenous sphingosine level in human MCF7 cells upto 10 uM after 24 hrs. Format: functional, cell-based. The method, boiled down: as §2
Test [37] has as its system MCF7. The test can be described thus: Decrease in endogenous sphingosine level in human MCF7 cells at 50 uM after 24 hrs. Also on record: scale not given: the % may be the effect or the level left.
The test system of test [38] is MCF7. The test can be described thus: Decrease in endogenous sphingosine level in human MCF7 cells upto 10 uM after 48 hrs. Format: functional. Also on record: scale not given: the % may be the effect or the level left. The method, boiled down:
as §1

Calls of active or inactive are those of the source. No cut-off for these calls is given here.

As for `CCCCCCCCCCCCCC(=O)N[C@H](CO)[C@H](O)c1ccc([N+](=O)[O-])cc1`, the Activity with MCF7 [1] is given as 120%; in the test on MCF7 [2], 340%; in the test with MCF7 [3] it was 80%; in the test on MCF7 [5], 380%; in the test with MCF7 [6] it was 50%; in the test with MCF7 [7] it was 220%. Moreover, the Activity in the test with MCF7 [9] is given as 80%; in the test with MCF7 [10] it was 300%; in the test on MCF7 [12], 120%. Besides, the outcome with MCF7 [4], in the test with MCF7 [8] and in the test on MCF7 [11] was Active.

For `CCCCCCCCCCCCCCN[C@H](CO)[C@H](O)c1ccc([N+](=O)[O-])cc1.Cl`, the outcome in the test on MCF7 [13], with MCF7 [3], in the test with MCF7 [14], with MCF7 [15], in the test on MCF7 [17] and with MCF7 [18] was Active. Moreover, the result in the test on MCF7 [19] was Active. The Activity with MCF7 [16] is 850%.

For `CCCCCCCCCCCCCCN[C@H](C)[C@@H](O)c1ccccc1.Cl`, the outcome with MCF7 [20], in the test with MCF7 [21], in the test with MCF7 [18], with MCF7 [26], in the test on MCF7 [28] and with MCF7 [29] was Active. The outcome in the test on MCF7 [30] and with MCF7 [31] was Active. In addition, the Activity amounted to 80% in the test with MCF7 [17]; 180% in the test on MCF7 [23]; 330% in the test with MCF7 [24]; 25% in the test with MCF7 [25]; 260% in the test with MCF7 [11]; 430% in the test on MCF7 [12]. Also, the result in the test on MCF7 [22] and in the test on MCF7 [27] was inactive.

`CCCCCCCCCCCCCCN[C@H](C)[C@H](O)c1ccccc1`: the result in the test with MCF7 [29] was Active.

Turning to `CCCCCCCCCCCCNC(=O)N[C@H](C)[C@@H](O)c1ccccc1`, the Activity came out at 140% with MCF7 [32], 25% in the test on MCF7 [37], 25% with MCF7 [38] and 180% with MCF7 [10]. The outcome with MCF7 [2], with MCF7 [33], in the test with MCF7 [34], in the test with MCF7 [35], in the test on MCF7 [36] and with MCF7 [8] was Active.

For the origin of these results see ChEMBL document CHEMBL1143123, “Novel analogs of D-e-MAPP and B13. Part 2: signature effects on bioactive sphingolipids” (2008).
